Results on seven compounds are retold here after ChEMBL document CHEMBL4052643, “Development of molecular tools based on the dopamine D3 receptor ligand FAUC 329 showing inhibiting effects on drug and food maintained behavior” (Bioorg Med Chem, 2017).

Activity calls are given as the source filed them. The rule behind the calls is not given here.

Data set [1] can be described thus: Displacement of […] from porcine cerebral cortex 5-HT1A receptor. On the set-up: species or system Sus scrofa.
In data set [2] the target is D(3) dopamine receptor (Homo sapiens, UniProt P35462). The experiment in a line: Displacement of [3H]spiperone from human D3 receptor expressed in CHO cell membranes. On the technique in general: Displacement assays read how much labelled ligand stays bound in the presence of the test substance.
Chain of D(3) dopamine receptor (P35462 whole entry): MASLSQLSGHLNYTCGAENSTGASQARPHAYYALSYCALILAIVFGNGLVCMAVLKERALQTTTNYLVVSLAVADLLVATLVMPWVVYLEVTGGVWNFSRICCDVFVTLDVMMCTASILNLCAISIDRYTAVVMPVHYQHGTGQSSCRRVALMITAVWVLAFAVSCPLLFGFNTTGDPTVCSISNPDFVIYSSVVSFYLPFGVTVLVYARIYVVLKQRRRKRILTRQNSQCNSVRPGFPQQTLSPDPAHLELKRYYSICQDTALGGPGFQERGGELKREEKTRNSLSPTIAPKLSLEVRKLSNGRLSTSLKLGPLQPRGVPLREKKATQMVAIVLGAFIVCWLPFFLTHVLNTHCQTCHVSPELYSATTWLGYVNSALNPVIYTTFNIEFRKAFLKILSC
For data set [3], the target named is T1, D(2) dopamine receptor (Homo sapiens, UniProt P14416). In words: Displacement of [3H]spiperone from human D2-short receptor expressed in CHO cell membranes.
T1 sequence (P14416 whole entry): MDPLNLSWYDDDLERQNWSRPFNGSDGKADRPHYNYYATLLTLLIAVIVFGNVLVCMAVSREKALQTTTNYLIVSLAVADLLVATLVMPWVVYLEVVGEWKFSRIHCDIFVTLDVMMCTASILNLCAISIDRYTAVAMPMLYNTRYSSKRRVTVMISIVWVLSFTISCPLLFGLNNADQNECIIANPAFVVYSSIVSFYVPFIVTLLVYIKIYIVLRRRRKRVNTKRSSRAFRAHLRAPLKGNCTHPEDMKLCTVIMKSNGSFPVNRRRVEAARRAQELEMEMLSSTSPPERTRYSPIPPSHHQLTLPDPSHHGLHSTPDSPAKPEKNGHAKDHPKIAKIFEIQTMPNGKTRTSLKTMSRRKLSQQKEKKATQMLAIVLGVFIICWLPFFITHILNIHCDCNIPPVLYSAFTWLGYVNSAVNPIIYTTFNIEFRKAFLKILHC
A short description of data set [4]: Selectivity ratio of Ki for porcine cerebral cortex 5-HT1A receptor to Ki for human D3 receptor expressed in CHO cell membranes. It counts as cell-based.
Data set [5] deals with T1, D(2) dopamine receptor. The experiment in a line: Displacement of [3H]spiperone from human D2-long receptor expressed in CHO cell membranes.
The target in data set [6] is T2, D(4) dopamine receptor (Homo sapiens, UniProt P21917).
T2 sequence (P21917 whole entry): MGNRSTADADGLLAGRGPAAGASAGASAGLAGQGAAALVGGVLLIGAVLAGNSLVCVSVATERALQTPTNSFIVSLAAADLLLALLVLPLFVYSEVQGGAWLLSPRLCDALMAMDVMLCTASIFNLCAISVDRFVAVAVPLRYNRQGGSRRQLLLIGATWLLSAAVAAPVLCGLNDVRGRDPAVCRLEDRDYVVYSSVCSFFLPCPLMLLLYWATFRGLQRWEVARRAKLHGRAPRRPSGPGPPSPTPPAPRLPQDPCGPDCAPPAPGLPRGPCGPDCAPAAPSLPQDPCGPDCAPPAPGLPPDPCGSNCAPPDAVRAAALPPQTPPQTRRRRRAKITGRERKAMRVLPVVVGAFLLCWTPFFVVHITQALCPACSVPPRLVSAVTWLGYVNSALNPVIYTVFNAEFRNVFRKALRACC
The experiment in a line: Displacement of [3H]spiperone from human D4 receptor expressed in CHO cell membranes.

For data set [7], the target named is D(1B) dopamine receptor (Homo sapiens, UniProt P21918). In words: Displacement of […] from human D5 receptor expressed in HEK293T cell membranes. Details: species or system HEK-293T.
Chain of D(1B) dopamine receptor (P21918 whole entry): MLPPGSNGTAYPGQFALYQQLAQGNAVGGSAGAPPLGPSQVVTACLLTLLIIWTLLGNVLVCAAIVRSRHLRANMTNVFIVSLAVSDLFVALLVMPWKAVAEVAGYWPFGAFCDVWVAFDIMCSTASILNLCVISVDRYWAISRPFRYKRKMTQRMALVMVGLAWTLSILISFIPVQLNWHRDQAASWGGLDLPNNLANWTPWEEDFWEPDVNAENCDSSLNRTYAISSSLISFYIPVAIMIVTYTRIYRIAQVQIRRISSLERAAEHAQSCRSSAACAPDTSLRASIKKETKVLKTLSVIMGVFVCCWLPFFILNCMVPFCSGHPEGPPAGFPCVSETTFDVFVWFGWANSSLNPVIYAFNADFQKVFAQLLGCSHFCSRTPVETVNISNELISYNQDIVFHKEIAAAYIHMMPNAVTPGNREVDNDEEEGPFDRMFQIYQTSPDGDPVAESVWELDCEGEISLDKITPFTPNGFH
In data set [8] the target is 5-hydroxytryptamine receptor 2A (Homo sapiens, UniProt P28223). In words: Displacement of [3H]ketanserin from human 5-HT2A receptor expressed in HEK293T cell membranes. On the set-up: species or system HEK-293T.
Chain of 5-hydroxytryptamine receptor 2A (P28223 whole entry): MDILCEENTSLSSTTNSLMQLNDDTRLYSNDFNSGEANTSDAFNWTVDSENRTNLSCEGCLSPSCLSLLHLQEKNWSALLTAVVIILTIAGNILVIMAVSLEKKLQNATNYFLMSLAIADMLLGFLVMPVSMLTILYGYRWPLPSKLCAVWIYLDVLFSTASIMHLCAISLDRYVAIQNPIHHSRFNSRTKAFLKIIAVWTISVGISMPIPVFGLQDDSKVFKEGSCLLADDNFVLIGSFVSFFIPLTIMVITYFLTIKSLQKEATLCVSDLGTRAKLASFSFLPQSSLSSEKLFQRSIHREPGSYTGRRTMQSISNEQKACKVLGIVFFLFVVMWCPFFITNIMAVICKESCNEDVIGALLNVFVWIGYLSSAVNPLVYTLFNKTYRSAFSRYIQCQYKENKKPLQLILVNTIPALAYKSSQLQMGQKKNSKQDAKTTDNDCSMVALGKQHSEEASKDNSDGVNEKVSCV
The target in data set [9] is D(1A) dopamine receptor (Homo sapiens, UniProt P21728). The experiment in a line: Displacement of […] from human D1 receptor expressed in HEK293T cell membranes. Details: species or system HEK-293T.
Chain of D(1A) dopamine receptor (P21728 whole entry): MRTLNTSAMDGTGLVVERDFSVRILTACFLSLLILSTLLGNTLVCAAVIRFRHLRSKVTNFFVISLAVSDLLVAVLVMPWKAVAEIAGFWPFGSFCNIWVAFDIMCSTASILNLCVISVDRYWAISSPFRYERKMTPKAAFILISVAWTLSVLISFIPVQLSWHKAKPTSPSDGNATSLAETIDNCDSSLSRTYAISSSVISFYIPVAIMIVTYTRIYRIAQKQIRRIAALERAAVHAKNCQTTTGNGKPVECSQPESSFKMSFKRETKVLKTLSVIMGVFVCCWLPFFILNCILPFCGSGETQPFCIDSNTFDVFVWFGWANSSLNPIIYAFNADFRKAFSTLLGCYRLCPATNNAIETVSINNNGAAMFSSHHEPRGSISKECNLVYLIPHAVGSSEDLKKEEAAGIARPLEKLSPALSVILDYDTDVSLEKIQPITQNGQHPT
The test system of data set [10] is Rhesus monkey. The experiment in a line: Reduction in cocaine-maintained responding in monkey at 0.18 to 0.32 mg/kg, im administered as single dose 15 mins prior to self administration of 0.01 to 0.03 mg/kg, iv per injection of cocaine for 100 mins relative to control. On the set-up: scale not given: the % may be the effect or the level left. It counts as functional, Macaca mulatta. In outline:
(§1)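 Male rhesus monkeys trained to respond for cocaine and food under daily 2 h FR30 sessions. Sessions ran in order: food 1, a 100-min i.v. cocaine (or saline) component, then food 2. Saline pretreatment served as baseline. Values are mean ± S.E.M. of four experiments, with significance by two-tailed t-test (p < 0.05).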

Data set [11] concerns Rhesus monkey. The experiment in a line: Reduction in cocaine-maintained responding in monkey administered im 15 mins prior to self administration of 0.1 mg/kg, iv per injection of cocaine for 100 mins. It counts as functional, organism-based. The following applies: Macaca mulatta. In outline:
as §1

The test system of data set [12] is Rhesus monkey. The experiment in a line: Reduction in food reinforcement-maintained behavior in monkey at 0.18 to 0.32 mg/kg, im administered as single dose 15 mins prior to food reinforcement during first component of session relative to control. It counts as functional, Macaca mulatta. Details: scale not given: the % may be the effect or the level left. As to conditions: in the assay text read “0.32 mg/kg” for “0.18 to 0.32 mg/kg”. In outline: as §1

The test system of data set [13] is Rhesus monkey. In words: Reduction in cocaine-maintained responding in monkey at 0.18 to 0.32 mg/kg, im administered as single dose 15 mins prior to self administration of 0.1 mg/kg, iv per injection of cocaine for 100 mins relative to control. Details: scale not given: the % may be the effect or the level left. It counts as functional, Macaca mulatta. In outline: as §1

Data set [14] concerns Rhesus monkey. The experiment in a line: Reduction in cocaine-maintained responding in monkey at 0.18 to 0.32 mg/kg, im administered as single dose 15 mins prior to self administration of 0.003 mg/kg, iv per injection of cocaine for 100 mins relative to control. It counts as functional, Macaca mulatta. On the set-up: scale not given: the % may be the effect or the level left. In outline:
as §1

Data set [15] has as its system Rhesus monkey. In words: Reduction in food reinforcement-maintained behavior in monkey at 0.18 to 0.32 mg/kg, im administered as single dose 15 mins prior to food reinforcement during second component of session relative to control. On the set-up: scale not given: the % may be the effect or the level left. It counts as functional, Macaca mulatta. In outline: as §1

The species named for data set [16] is Homo sapiens. In words: Selectivity ratio of Ki for human D5 receptor expressed in HEK293T cell membranes to Ki for human D3 receptor expressed in CHO cell membranes. It counts as cell-based.
For data set [17], the species on record is Homo sapiens. The experiment in a line: Selectivity ratio of Ki for human 5-HT2A receptor expressed in HEK293T cell membranes to Ki for human D3 receptor expressed in CHO cell membranes. It counts as cell-based.
The species named for data set [18] is Homo sapiens. In words: Selectivity ratio of Ki for human D1 receptor expressed in HEK293T cell membranes to Ki for human D3 receptor expressed in CHO cell membranes. It counts as cell-based.
The species entered for data set [19] is Homo sapiens. The experiment in a line: Selectivity ratio of Ki for human D2-long receptor expressed in CHO cell membranes to Ki for human D3 receptor expressed in CHO cell membranes. It counts as cell-based.
The species entered for data set [20] is Homo sapiens. The experiment in a line: Selectivity ratio of Ki for human D2-short receptor expressed in CHO cell membranes to Ki for human D3 receptor expressed in CHO cell membranes. It counts as cell-based.
The species entered for data set [21] is Homo sapiens. The experiment in a line: Selectivity ratio of Ki for human D4 receptor expressed in CHO cell membranes to Ki for human D3 receptor expressed in CHO cell membranes. It counts as cell-based.
A short description of data set [22]: Drug uptake in rat brain plexus tissue at 10 to 15 MBq, iv after 60 mins by phosphorus imaging based autoradiography. It counts as ADME, organism-based. The following applies: in vivo, 1 h. In outline:
(§2)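 Rats injected with the [¹⁸F]-labelled radioligand, alone or co-injected with BP897. Coronal brain sections taken at 60 min p.i. for ex-vivo autoradiography and overlaid with HE-stained sections. Uptake expressed as region of interest-to-background ratio, with control animals compared against BP897 co-injected animals.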

Data set [23] is described as follows: Drug uptake in rat brain striatum at 10 to 15 MBq, iv after 60 mins by phosphorus imaging based autoradiography. It counts as ADME, organism-based. As to conditions: in vivo, 1 h. In outline:
as §2

Data set [24] can be described thus: Drug uptake in rat brain ventricles at 10 to 15 MBq, iv after 40 mins by PET imaging method. It counts as ADME, organism-based, Brain ventricle. The following applies: in vivo.
Data set [25] in a line: Drug uptake in rat brain ependyma cell layer at 10 to 15 MBq, iv after 60 mins by phosphorus imaging based autoradiography. It counts as ADME, organism-based. The following applies: in vivo, 1 h. In outline:
as §2

Data set [26] can be described thus: Drug uptake in rat pituitary gland at 10 to 15 MBq, iv after 40 mins by PET imaging method. The following applies: in vivo. It counts as ADME, organism-based. In outline: (§3)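 In vivo PET scan of rats given the [¹⁸F]-labelled radioligand. Whole pituitary gland uptake measured at 40 min p.i. as %ID/g, with or without BP897 pretreatment.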
A short description of data set [27]: Drug uptake in rat brain calleja islands at 10 to 15 MBq, iv after 60 mins by phosphorus imaging based autoradiography. It counts as ADME, organism-based, Calleja island. The following applies: in vivo, 1 h. In outline:
as §2

The nature of data set [28]: Drug uptake in rat pituitary gland at 10 to 15 MBq, iv after 40 mins pretreated with D3 ligand BP897 by PET imaging method. It counts as ADME, organism-based. The following applies: in vivo. In outline:
as §3

Data set [29] deals with Brain. In words: Drug uptake in rat brain at 10 to 15 MBq, iv after 40 mins by PET imaging method. It counts as ADME, organism-based. The following applies: in vivo.
A short description of data set [30]: Drug uptake in rat brain ventricles at 10 to 15 MBq, iv after 60 mins by phosphorus imaging based autoradiography. It counts as ADME, organism-based, Brain ventricle. As to conditions: in vivo, 1 h. In outline: as §2
For data set [31], the target named is D(3) dopamine receptor (Rattus norvegicus) (UniProt P19020). The experiment in a line: Displacement of BP897 from D3 receptor in rat brain lateral septum nuclei at 5 MBq after 45 mins by phosphorus imaging based autoradiography. As to conditions: 5 M, tested as the 18F-labelled form.
Chain of D(3) dopamine receptor (Rattus norvegicus) (P19020 whole entry): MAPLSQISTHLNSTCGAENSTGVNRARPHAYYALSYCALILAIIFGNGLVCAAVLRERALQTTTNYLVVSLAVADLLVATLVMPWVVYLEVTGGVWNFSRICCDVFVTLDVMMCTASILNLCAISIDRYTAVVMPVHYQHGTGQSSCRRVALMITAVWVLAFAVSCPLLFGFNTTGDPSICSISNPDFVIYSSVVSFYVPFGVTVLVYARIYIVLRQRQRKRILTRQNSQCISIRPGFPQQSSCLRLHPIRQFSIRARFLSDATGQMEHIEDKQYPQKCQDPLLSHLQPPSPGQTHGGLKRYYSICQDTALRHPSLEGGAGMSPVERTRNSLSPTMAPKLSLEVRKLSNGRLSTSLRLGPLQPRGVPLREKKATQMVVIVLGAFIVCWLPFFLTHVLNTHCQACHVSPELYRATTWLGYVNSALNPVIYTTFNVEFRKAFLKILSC
Data set [32] has the same target. In words: Displacement of BP897 from D3 receptor in rat brain striatum at 5 MBq after 45 mins by phosphorus imaging based autoradiography. The following applies: 5 M, tested as the 18F-labelled form.
Data set [33] has the same target. The experiment in a line: Displacement of BP897 from D3 receptor in rat brain cortex at 5 MBq after 45 mins by phosphorus imaging based autoradiography. As to conditions: 5 M, tested as the 18F-labelled form.
For data set [34] the target is unchanged. The experiment in a line: Displacement of BP897 from D3 receptor in rat brain islands of calleja at 5 MBq after 45 mins by phosphorus imaging based autoradiography. As to conditions: 5 M, tested as the 18F-labelled form.
[35] abbreviates: tested as the 18F-labelled form.

As a reminder, the Ki is a measure of affinity in units of concentration, obtained from inhibition or displacement. For `CC(C)(C)c1nc(N2CCN(CCCCNC(=O)c3cc4ccccn4n3)CC2)cc(C(F)(F)F)n1`, the Ki in data set [1] came to 9800 nM; in [2], 1.2 nM; in [3] it was 200 nM; in data set [5], 430 nM; in data set [6] it was 4700 nM; in data set [7], 5700 nM. In addition, the Ki is 2700 nM in data set [8] and 7500 nM in data set [9]. The Ratio Ki in data set [4] was 8000.

For `COc1ccccc1N1CCN(CCCCNC(=O)c2cc3ccccn3n2)CC1`, the Ki in [1] came to 10 nM. Further, the Activity in data set [10] was 70 - 75%; in data set [11], “Dose-dependent effect”; in [12] it was 30%; in data set [13], 45%; in data set [14], below 25%; in [15] it was 80%.

With `CC(C)(C)c1nc(N2CCN(CCCCNC(=O)c3cc4ccccc4s3)CC2)cc(C(F)(F)F)n1`, the Ki in [1] is above 50000 nM; in data set [2], 2.4 nM; in data set [3], 2700 nM; in [5], 4000 nM; in data set [6], above 10000 nM; in [7], above 10000 nM. In addition, the Ki in [8] is 7100 nM; in [9], above 10000 nM. In addition, the Ratio Ki in [16], in [17], in [4], in data set [18], in data set [19] and in data set [20] was 1000 to 20000 throughout. Also, the Ratio Ki in data set [21] was 1000 to 20000.

For `O=C(NCCCCN1CC[N+]2(CCOc3ccccc32)CC1)c1cc2ccccn2n1`, the Ki is 900 nM in data set [1]; 200 nM in data set [2]; 4500 nM in data set [3]; 6300 nM in data set [5]; above 10000 nM in data set [6]; above 50000 nM in data set [7]. In addition, the inhibition constant (Ki) in data set [8] was above 10000 nM; in [9] it was 5700 nM.

In the case of `O=C(NCCCCN1CCN(c2ccccc2OCC[18F])CC1)c1cc2ccccn2n1`, affinity in [2] was put at a Ki of 0.31 nM. Besides, the Drug uptake result is on record as “Active” in data set [22]; “Not Active” in data set [23]; “Active” in data set [24]; “Active” in [25]; 0.394 % ID/g in [26]; “Not Active” in [27]. For the same compound, the results for the Drug uptake entry in [28], in data set [29] and in [30] were “Not Active”, “Active” and “Active”, respectively.

Consider `O=C(NCCCCN1CCN(c2ccccc2OCCF)CC1)c1cc2ccccn2n1`, for which the Ki was found to be 6.5 nM in data set [1]; 0.31 nM in data set [2]; 21 nM in [3]; 39 nM in data set [5]; 160 nM in data set [6]; 3800 nM in [7]. The Ki in [8] worked out at 520 nM; in [9] it was 860 nM. The inhibition entry in [31], in [32], in data set [33] and in [34] was “Active” throughout. Also, the Ratio Ki is 130 in data set [19] (setting [35]) and 68 in data set [20] (setting [35]).

In turn, `CN(C)C(=O)N[C@H]1CC[C@H](CCN2CCN(c3cccc(Cl)c3Cl)CC2)CC1` [CARIPRAZINE] had a Ki in [7] of 7900 nM.
